Source: ChEMBL document CHEMBL1122311, “beta-Adrenergic antagonists with multiple pharmacophores: persistent blockade of receptors” (J Med Chem, 1983)

Legend:
[1] = biological target: T1, Adrenergic receptor beta (Rattus norvegicus) (UniProt P18090+P10608+P26255); test: % specific binding blocked by the compound fraction of 2.6(x10E-6) in beta adrenergic receptor from heart membranes, after serial wash
How it was run: (§1)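 Rat heart or lung membranes (ca. 500 or 150 μg protein) preincubated with compound 1 h at 30 °C, centrifuged, then washed five times (resuspend in buffer, 10 min at 30 °C, centrifuge). Residual specific (–)-[³H]dihydroalprenolol binding (5 nM, 20 min, 30 °C, 50 mM Tris/10 mM MgCl₂ pH 7.4; nonspecific defined with 10 μM (±)-alprenolol) compared with washed untreated membranes; percent inhibition, ≥2 experiments in triplicate.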

[2] = biological target: T1, Adrenergic receptor beta (Rattus norvegicus); test: % specific binding blocked by the compound fraction of 2.6(x10E-6) in beta adrenergic receptor from lung membranes, after serial wash; format: tissue-based; how it was run: as §1
[3] = biological target: T1, Adrenergic receptor beta (Rattus norvegicus); test: % specific binding blocked by the compound fraction of 5.6(x10E-6) in beta adrenergic receptor from heart membranes, after serial wash; how it was run: as §1
[4] = biological target: T1, Adrenergic receptor beta (Rattus norvegicus); test: % specific binding blocked by the compound fraction of 5.6(x10E-6) in beta adrenergic receptor from lung membranes, after serial wash; format: tissue-based; how it was run: as §1
[5] = biological target: T1, Adrenergic receptor beta (Rattus norvegicus); test: % specific binding blocked by the compound fraction of 2.6 (1x10E- 5) in beta adrenergic receptor from lung membranes, after serial wash; format: tissue-based; how it was run: as §1
[6] = biological target: T1, Adrenergic receptor beta (Rattus norvegicus); test: % specific binding blocked by the compound fraction of 5.6 (1x10E- 5) in beta adrenergic receptor from lung membranes, after serial wash; format: tissue-based; how it was run: as §1
[7] = biological target: T1, Adrenergic receptor beta (Rattus norvegicus); test: % specific binding blocked by the compound fraction of 5.6 (1x10E- 5) in beta adrenergic receptor from heart membranes, after serial wash; how it was run: as §1
[8] = biological target: T1, Adrenergic receptor beta (Rattus norvegicus); test: % specific binding blocked by the compound fraction of 2.6 (1x10E- 5) in beta adrenergic receptor from heart membranes, after serial wash; how it was run: as §1

`C=CCc1ccccc1OCC(O)CNC(C)COCC(C)OCC(C)OCC(C)N(CC(O)COc1ccccc1CC=C)CC(O)COc1ccccc1CC=C` (configuration not stated) showed a Binding [1] of 26% and a Binding [2] of 68%.
For `C=CCc1ccccc1OCC(O)CNC(C)COC(C)COC(C)COCC(C)N` (configuration not stated), the Binding [3] was 0%, the Binding [1] was 3.8% and the Binding [2] was 14%. For the same compound, the Binding [4] was 0%.
In the case of `CC(N)COCC(C)OCC(C)OCC(C)N` (configuration not stated), the Binding [5] is reported as 0%, the Binding [6] is reported as 0% and the Binding [7] is reported as 0%. It also gave a Binding [8] of 0%.
For `C=CCc1ccccc1OCC(O)CNC(C)COCC(C)OCC(C)OCC(C)NCC(O)COc1ccccc1CC=C` (configuration not stated), the Binding [1] was 42.5% and the Binding [2] was 77%.
